Columns and labels:
Assay type in all cases: ADME
[1] = biological target: T1, UDP-glucuronosyltransferase 2B17 (Homo sapiens, UniProt O75795); assay: Activity of human UGT2B17 expressed in microsomes isolated from baculovirus infected insect cell assessed as enzyme-mediated (2S,3S,4S,5R,6R)-3,4,5-trihydroxy-6-(5-(4-((6-methoxy-1-methyl-1H-benzo[d]imidazol-2-yl)methoxy)benzyl)-2,4-dioxothiazolidin-3-yl)tetrahydro-2H-pyran-2-carboxylic acid formation at 20 uM after 4 hrs by radio-HPLC/LC-MS/MS analysis in presence of UDPGA
T1 sequence (O75795 whole entry): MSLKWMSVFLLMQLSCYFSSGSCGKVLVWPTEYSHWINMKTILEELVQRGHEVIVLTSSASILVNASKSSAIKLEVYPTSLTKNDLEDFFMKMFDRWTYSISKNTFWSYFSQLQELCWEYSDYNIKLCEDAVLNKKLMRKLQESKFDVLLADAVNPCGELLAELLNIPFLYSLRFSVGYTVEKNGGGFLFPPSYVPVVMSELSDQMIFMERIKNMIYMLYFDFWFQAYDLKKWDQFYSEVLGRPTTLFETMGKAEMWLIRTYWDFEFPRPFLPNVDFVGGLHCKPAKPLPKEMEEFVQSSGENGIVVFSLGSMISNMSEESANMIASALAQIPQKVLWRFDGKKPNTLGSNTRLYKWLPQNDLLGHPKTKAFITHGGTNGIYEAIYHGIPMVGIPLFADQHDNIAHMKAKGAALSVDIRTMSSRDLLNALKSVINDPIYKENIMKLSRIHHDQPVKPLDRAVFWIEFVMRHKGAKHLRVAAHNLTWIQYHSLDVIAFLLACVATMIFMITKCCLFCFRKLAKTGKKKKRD

[2] = system: Liver microsome; assay: Drug metabolism in Sprague-Dawley rat liver microsomes assessed as formation of (2S,3S,4S,5R,6R)-6-((1-carboxy-2-(4-((6-methoxy-1-methyl-1H-benzo[d]imidazol-2-yl)methoxy)phenyl)ethylthio)carbonylamino)-3,4,5-trihydroxytetrahydro-2H-pyran-2-carboxylic acid at 20 uM after 4 hrs by radio-HPLC/LC-MS/MS analysis in presence of UDPGA and UDPGA/SAM
[3] = biological target: Cytochrome P450 3A5 (Homo sapiens, UniProt P20815); assay: Activity of human CYP3A5 expressed in microsomes isolated from baculovirus infected insect cell assessed as enzyme-mediated 2-mercapto-3-(4-((6-methoxy-1-methyl-1H-benzo[d]imidazol-2-yl)methoxy)phenyl)propanamide formation at 20 uM after 2 hrs by radio-HPLC/LC-MS/MS analysis in presence of NADPH-generating system and NADPH-generating system/SAM
Cytochrome P450 3A5, sequence (P20815 whole entry): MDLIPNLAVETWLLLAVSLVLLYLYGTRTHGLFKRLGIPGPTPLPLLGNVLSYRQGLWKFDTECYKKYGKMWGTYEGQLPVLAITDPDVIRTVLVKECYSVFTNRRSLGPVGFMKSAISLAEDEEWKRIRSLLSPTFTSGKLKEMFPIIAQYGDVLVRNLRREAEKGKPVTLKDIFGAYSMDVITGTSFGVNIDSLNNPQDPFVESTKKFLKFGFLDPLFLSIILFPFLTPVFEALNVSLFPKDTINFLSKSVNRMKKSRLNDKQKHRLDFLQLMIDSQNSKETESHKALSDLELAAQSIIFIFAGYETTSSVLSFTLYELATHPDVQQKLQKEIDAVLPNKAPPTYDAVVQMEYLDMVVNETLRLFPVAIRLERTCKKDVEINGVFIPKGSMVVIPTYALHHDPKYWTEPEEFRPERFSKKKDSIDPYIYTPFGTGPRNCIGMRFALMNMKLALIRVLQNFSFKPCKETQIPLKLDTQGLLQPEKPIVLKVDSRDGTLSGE
How it was run: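 cDNA-expressed human CYP3A5 in baculovirus-insect-cell microsomes (1 mg/ml protein) was incubated with [¹⁴C]rivoglitazone (20 μM) in 50 mM potassium phosphate (pH 7.4) or 100 mM Tris-HCl (pH 7.5). NADPH-generating system: 2 mM NADP⁺, 20 mM glucose 6-phosphate, 2 units/ml G6PDH, 10 mM MgCl₂. Incubation ran 2 h at 37°C with shaking; insect-cell control supersomes served as control. Acetonitrile stop, supernatant concentrated, then radio-HPLC, LC-MS and LC-MS/MS.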

[4] = biological target: T2, Cytochrome P450 1A2 (Homo sapiens, UniProt P05177); assay: Activity of human CYP1A2 expressed in microsomes isolated from baculovirus infected insect cell assessed as enzyme-mediated 2-((4-((2,4-dioxothiazolidin-5-yl)methyl)phenoxy)methyl)-1-methyl-1H-benzo[d]imidazol-6-yl hydrogen sulfate formation at 20 uM after 2 hrs by radio-HPLC/LC-MS/MS analysis
T2 sequence (P05177 whole entry): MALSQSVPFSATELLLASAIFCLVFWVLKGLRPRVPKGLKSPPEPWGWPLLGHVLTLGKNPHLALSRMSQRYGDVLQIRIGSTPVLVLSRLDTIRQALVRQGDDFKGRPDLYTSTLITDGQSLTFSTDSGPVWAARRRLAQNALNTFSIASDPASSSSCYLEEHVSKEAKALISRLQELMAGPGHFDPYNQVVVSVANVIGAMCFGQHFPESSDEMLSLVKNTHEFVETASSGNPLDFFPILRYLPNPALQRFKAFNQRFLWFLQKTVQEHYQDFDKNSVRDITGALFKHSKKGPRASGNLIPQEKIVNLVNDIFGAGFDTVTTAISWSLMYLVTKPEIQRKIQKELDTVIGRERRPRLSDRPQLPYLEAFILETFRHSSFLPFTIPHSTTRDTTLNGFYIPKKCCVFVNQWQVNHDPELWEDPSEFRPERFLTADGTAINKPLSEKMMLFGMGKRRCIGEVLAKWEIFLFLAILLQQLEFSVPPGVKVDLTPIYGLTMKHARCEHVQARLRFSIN
How it was run: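 Baculovirus/insect-cell microsomes expressing single human CYPs, 1 mg/ml protein, with 50 mM potassium phosphate (pH 7.4) or 100 mM Tris-HCl (pH 7.5). NADPH-generating system: 2 mM NADP⁺, 20 mM glucose 6-phosphate, 2 units/ml G6PDH, 10 mM MgCl₂. [¹⁴C]rivoglitazone at 20 μM, 2 h at 37°C with shaking. Control used insect-cell control supersomes. Stopped with acetonitrile; supernatant concentrated under nitrogen; metabolites analysed by radio-HPLC, LC-MS and LC-MS/MS.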

[5] = biological target: T3, Cytochrome P450 3A4 (Homo sapiens, UniProt P08684); assay: Activity of human CYP3A4 expressed in microsomes isolated from baculovirus infected insect cell assessed as enzyme-mediated 2-mercapto-3-(4-((6-methoxy-1-methyl-1H-benzo[d]imidazol-2-yl)methoxy)phenyl)propanoic acid formation at 20 uM after 2 hrs by radio-HPLC/LC-MS/MS analysis in presence of NADPH-generating system
T3 sequence (P08684 whole entry): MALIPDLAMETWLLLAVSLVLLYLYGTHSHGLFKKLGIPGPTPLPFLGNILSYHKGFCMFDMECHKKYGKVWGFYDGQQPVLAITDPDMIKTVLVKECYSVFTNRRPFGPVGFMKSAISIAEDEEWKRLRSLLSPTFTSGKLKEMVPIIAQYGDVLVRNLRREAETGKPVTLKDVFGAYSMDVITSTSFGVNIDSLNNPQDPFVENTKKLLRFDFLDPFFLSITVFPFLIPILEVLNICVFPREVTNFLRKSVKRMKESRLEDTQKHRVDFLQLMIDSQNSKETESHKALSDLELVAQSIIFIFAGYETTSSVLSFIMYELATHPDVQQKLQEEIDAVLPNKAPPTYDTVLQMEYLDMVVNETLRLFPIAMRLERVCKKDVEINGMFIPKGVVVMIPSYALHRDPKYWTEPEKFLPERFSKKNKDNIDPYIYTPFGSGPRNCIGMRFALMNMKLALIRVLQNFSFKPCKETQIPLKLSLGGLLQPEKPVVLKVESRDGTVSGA
How it was run: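 Baculovirus-insect-cell microsomes expressing the human CYP (1 mg/ml protein) were incubated with [14C]rivoglitazone (20 μM) in 50 mM potassium phosphate (pH 7.4) or 100 mM Tris-HCl (pH 7.5) with an NADPH-generating system (2 mM NADP+, 20 mM glucose 6-phosphate, 2 units/ml G6PDH, 10 mM MgCl2) for 2 h at 37°C. Insect-cell control supersomes served as the control. Reactions were stopped with acetonitrile, and the concentrated supernatants were analysed by radio-HPLC, LC-MS and LC-MS/MS.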

[6] = biological target: T4, UDP-glucuronosyltransferase 2B7 (Homo sapiens, UniProt P16662); assay: Activity of human UGT2B7 expressed in microsomes isolated from baculovirus infected insect cell assessed as enzyme-mediated (2S,3S,4S,5R,6R)-6-((1-carboxy-2-(4-((6-methoxy-1-methyl-1H-benzo[d]imidazol-2-yl)methoxy)phenyl)ethylthio)carbonylamino)-3,4,5-trihydroxytetrahydro-2H-pyran-2-carboxylic acid formation at 20 uM after 4 hrs by radio-HPLC/LC-MS/MS analysis in presence of NADPH-generating system/SAM
T4 sequence (P16662 whole entry): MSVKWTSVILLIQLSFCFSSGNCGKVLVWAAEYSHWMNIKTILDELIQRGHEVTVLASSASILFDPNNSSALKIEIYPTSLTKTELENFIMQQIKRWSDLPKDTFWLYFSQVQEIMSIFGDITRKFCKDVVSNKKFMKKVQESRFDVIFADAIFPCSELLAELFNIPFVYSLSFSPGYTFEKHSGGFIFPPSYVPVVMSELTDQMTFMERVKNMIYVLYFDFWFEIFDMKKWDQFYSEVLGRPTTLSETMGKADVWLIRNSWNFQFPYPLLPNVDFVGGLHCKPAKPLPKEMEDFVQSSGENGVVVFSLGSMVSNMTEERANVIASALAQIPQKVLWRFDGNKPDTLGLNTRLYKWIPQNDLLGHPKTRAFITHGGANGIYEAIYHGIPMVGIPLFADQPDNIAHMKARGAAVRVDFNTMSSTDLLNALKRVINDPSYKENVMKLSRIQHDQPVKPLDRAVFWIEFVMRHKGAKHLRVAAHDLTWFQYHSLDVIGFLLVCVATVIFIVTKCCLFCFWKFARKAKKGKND

[7] = biological target: T3, Cytochrome P450 3A4; assay: Activity of human CYP3A4 expressed in microsomes isolated from baculovirus infected insect cell assessed as enzyme-mediated 3-(4-((6-methoxy-1-methyl-1H-benzo[d]imidazol-2-yl)methoxy)phenyl)-2-(methylthio)propanamide formation at 20 uM after 2 hrs by radio-HPLC/LC-MS/MS analysis in presence of NADPH-generating system/SAM

COc1ccc2nc(COc3ccc(C[14CH]4SC(=O)NC4=O)cc3)n(C)c2c1.Cl (racemic)
Drug metabolism [1]: metabolite_not_detected | Drug metabolism [2]: metabolite_detected | Drug metabolism [3]: metabolite_detected | Drug metabolism [4]: metabolite_not_detected | Drug metabolism [5]: metabolite_detected | Drug metabolism [6]: metabolite_detected | Drug metabolism [7]: metabolite_not_detected
